The values that follow come from ChEMBL document CHEMBL4480390, “Cink4T, a quinazolinone-based dual inhibitor of Cdk4 and tubulin polymerization, identified via ligand-based virtual screening, for efficient anticancer therapy” (Eur J Med Chem, 2019).

Active and inactive are the calls of the source. No cut-off for these calls is given here. Bounds are passed on as bounds.

Assay [1] concerns the target T1, Tubulin (Sus scrofa) (UniProt P02554+P02550). The assay is described as follows: Inhibition of porcine tubulin polymerization at 3 uM incubated for 1 min by fluorescence based assay. The format is protein assay.
Assay [2] deals with Cyclin-dependent kinase 4/cyclin D1 (Homo sapiens, UniProt P11802). The assay is described as follows: Inhibition of recombinant human N-terminal GST-tagged CDK4 (S4 to E303 residues)/Cyclin D1 (Q4 to I295 residues) expressed in sf9 cells using RBCTF as substrate measured after 1 hr by ADP-glo luminescence assay. Summed up: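 ADP-Glo luminescence assay of Cdk4–cyclin D1 with RBCTF substrate, 200 ng enzyme, ATP 125 µM (2.5x working mix), Tris/MgCl2/BSA/DTT/MnCl2 buffer, 1 h at 21°C, then two 40-min reagent steps. IC50 from a four-parameter variable-slope sigmoidal fit of inhibition against concentration; mean ± SD from three independent experiments.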

Another assay concerns Calu-1. The assay is described as follows: cells. The note with it: Homo sapiens, Calu-1, 72 h.
Assay [3] has as its target T1, Tubulin (Sus scrofa). Put plainly: Inhibition of porcine tubulin polymerization at 5 uM incubated for 1 min by fluorescence based assay. It counts as protein assay. The method in brief: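 Compounds added from 10x stocks in duplicate and warmed at 37°C ≤1 min. Ice-cold tubulin pre-mix then added. Fluorescent reporter read at ex 360/em 460 nm for 60 min. Paclitaxel served as enhancer control, CaCl2 as inhibitor control.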

For a further assay, the system named is MDA-MB-468. Put plainly: cells. The note with it: Homo sapiens, MDA-MB-468, 72 h.
The target of the next assay is CDK2/Cyclin A2 (Homo sapiens, UniProt P24941). The assay is described as follows: Inhibition of human full length N-terminal GST-fused CDK2 (M1 to L298 residues)/human full length Cyclin-A2 (M1 to L432 residues) expressed in Sf9 cells using histone H1 as substrate measured after 1 hr by ADP-glo luminescence assay.
In another assay the target is CDK6/cyclin D1 (Homo sapiens, UniProt Q00534). Put plainly: Inhibition of CDK6/cyclin D1 (unknown origin) using RBER-CHKtide as substrate measured after 1 hr by ADP-glo luminescence assay. The format is protein-complex assay. Summed up: (§1)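 ADP-Glo kinase assay with 200 ng Cdk-cyclin enzyme, ATP (125 µM in 2.5x mix) and 25 µg substrate (RBCTF or RBER-CHKtide, per Cdk). Buffer: Tris, MgCl2, BSA, DTT, MnCl2 cofactor, DMSO. Reaction 1 h at 21°C; ADP-Glo 40 min, then detection reagent 40 min. Luminescence read. IC50 by 4-parameter fit; three independent experiments.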
On the technique in general: ADP-Glo turns the ADP formed in a reaction into a luminescent signal.

The subject of another assay is T47D. The assay is described as follows: cells. The note with it: Homo sapiens, 72 h.
Another assay concerns the target T2, Cytochrome P450 1A2 (Homo sapiens, UniProt P05177).
T2 sequence (P05177 whole entry): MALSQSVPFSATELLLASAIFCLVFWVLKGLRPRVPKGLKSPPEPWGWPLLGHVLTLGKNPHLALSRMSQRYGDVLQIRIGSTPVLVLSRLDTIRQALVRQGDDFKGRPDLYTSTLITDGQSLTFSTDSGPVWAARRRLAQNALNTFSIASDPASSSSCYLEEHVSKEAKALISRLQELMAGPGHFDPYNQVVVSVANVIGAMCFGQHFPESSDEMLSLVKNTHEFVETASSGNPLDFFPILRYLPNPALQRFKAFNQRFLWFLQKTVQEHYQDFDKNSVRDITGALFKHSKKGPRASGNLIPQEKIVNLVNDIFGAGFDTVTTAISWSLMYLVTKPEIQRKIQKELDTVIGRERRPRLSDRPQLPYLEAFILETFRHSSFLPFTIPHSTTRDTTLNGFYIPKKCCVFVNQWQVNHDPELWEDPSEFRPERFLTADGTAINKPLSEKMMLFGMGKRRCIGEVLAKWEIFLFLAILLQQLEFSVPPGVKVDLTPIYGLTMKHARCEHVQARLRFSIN
Put plainly: Inhibition of recombinant human CYP1A2 expressed in baker's yeast-derived microsomes using 3-cyano-7-ethoxycoumarin as substrate by fluorescence assay. The format is ADME.

Assay [4] deals with Cyclin-dependent kinase 1/cyclin B1 (Homo sapiens, UniProt P06493). The assay is described as follows: Inhibition of recombinant human N-terminal GST/His6-tagged CDK1 (M1 to M297 residues)/CyclinB1 (M1 to V433 residues) expressed in Sf9 insect cells using RBCTF as substrate measured after 1 hr by ADP-glo luminescence assay.
The next assay deals with T3, Cytochrome P450 1B1 (Homo sapiens, UniProt Q16678).
T3 sequence (Q16678 whole entry): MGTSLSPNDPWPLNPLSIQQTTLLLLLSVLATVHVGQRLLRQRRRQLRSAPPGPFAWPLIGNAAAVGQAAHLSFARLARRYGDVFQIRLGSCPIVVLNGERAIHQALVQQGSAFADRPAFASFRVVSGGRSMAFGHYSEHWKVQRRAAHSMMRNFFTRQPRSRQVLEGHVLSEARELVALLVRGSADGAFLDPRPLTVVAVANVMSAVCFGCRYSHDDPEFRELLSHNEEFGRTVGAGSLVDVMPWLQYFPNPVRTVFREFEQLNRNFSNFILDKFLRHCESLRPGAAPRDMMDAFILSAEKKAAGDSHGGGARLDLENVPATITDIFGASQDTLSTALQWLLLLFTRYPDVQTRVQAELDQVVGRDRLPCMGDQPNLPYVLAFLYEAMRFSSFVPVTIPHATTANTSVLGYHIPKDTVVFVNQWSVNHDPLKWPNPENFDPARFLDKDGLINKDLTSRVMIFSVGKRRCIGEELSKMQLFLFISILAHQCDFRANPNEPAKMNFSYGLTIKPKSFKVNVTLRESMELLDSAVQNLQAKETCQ
Put plainly: Inhibition of recombinant human CYP1B1 expressed in baker's yeast-derived microsomes using 7-ethoxyresorufin as substrate by fluorescence assay.

Another assay has as its system A549. Put plainly: cells. The conditions noted are these: Homo sapiens, A549, 72 h.
Another assay has as its target T4, Cytochrome P450 1A1 (Homo sapiens, UniProt P04798).
T4 sequence (P04798 whole entry): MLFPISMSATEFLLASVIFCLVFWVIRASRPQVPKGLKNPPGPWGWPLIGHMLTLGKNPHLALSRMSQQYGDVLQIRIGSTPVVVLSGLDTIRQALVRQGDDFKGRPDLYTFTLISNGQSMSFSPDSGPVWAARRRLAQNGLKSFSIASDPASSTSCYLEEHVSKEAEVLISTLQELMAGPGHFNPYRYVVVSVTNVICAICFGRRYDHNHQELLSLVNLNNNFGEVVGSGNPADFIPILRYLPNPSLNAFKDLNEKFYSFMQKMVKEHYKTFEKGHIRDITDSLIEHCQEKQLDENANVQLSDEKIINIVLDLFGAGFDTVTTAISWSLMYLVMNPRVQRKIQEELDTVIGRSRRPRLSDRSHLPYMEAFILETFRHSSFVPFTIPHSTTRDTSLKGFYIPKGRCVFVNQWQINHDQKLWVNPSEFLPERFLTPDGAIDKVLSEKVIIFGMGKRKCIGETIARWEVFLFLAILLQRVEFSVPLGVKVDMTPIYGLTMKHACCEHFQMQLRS
Put plainly: Inhibition of recombinant human CYP1A1 expressed in baker's yeast-derived microsomes using 7-ethoxyresorufin as substrate by fluorescence assay. It counts as ADME.

Assay [5] deals with Cyclin-dependent kinase 4/cyclin D1 (Homo sapiens) (UniProt P11802+P24385). The assay is described as follows: Inhibition of recombinant human N-terminal GST-tagged CDK4 (S4 to E303 residues)/Cyclin D1 (Q4 to I295 residues) expressed in sf9 cells at 10 uM using RBCTF as substrate measured after 1 hr by ADP-glo luminescence assay relative to control.
Another assay has as its target CDK9/cyclin T1 (Homo sapiens, UniProt P50750). Put plainly: Inhibition of N-terminal GST-HIS6 fusion protein tagged human full length CDK9 (M1 to F372 residues)/N-terminal HIS6-fused human Cyclin-T1 (M1 to K726 residues) expressed in Sf9 cells using RBCTF as substrate measured after 1 hr by ADP-glo luminescence assay.
For assay [6], the target named is CDK9/cyclin T1 (Homo sapiens) (UniProt O60563+P50750). The assay is described as follows: Inhibition of N-terminal GST-HIS6 fusion protein tagged human full length CDK9 (M1 to F372 residues)/N-terminal HIS6-fused human Cyclin-T1 (M1 to K726 residues) expressed in Sf9 cells at 10 uM using RBCTF as substrate measured after 1 hr by ADP-glo luminescence assay relative to control. The method in brief:
as §1

Turning to `CC(=O)O[C@H]1C(=O)[C@@]2(C)[C@H]([C@H](OC(=O)c3ccccc3)[C@]3(O)C[C@H](OC(=O)[C@H](O)[C@@H](NC(=O)c4ccccc4)c4ccccc4)C(C)=C1C3(C)C)[C@]1(OC(C)=O)CO[C@@H]1C[C@@H]2O`, the inhibition (usually the percentage by which the read-out fell short of the control) on Tubulin (Sus scrofa) [1] was “inactive”.

Regarding `CC[C@]1(O)C[C@@H]2CN(CCc3c([nH]c4ccccc34)[C@@](C(=O)OC)(c3cc4c(cc3OC)N(C)[C@H]3[C@@](O)(C(=O)OC)[C@H](OC(C)=O)[C@]5(CC)C=CCN6CC[C@]43[C@@H]65)C2)C1`, the inhibition result on Tubulin (Sus scrofa) [1] is “Active”.

For `COc1ccccc1NC(=O)COc1ccc(-c2nc3ccccc3c(=O)[nH]2)cc1OC`, the IC50 (in general, the point on the concentration scale where inhibition reaches its midpoint) in assay [2] was 1.5 µM; on CDK2/Cyclin A2, above 50 µM; on CDK6/cyclin D1 it was above 100 µM; on Cytochrome P450 1A2, above 5 µM; in assay [4], above 50 µM; on Cytochrome P450 1B1, above 5 µM. In addition, the IC50 was above 5 µM at Cytochrome P450 1A1 and above 100 µM against CDK9/cyclin T1. Moreover, the EC50 – broadly, the concentration at which the effect is half-maximal – with Calu-1 is 6 µM; in the assay with MDA-MB-468 it was above 50 µM; in the assay on T47D, 4 µM; with A549, 3 µM. At Tubulin (Sus scrofa) [3], the inhibition result was “Active”. For the same compound, the inhibition in assay [5] was 89%.

On to `COc1ccc(-c2nc3ccccc3c(=O)[nH]2)cc1OCC(=O)NC1CCCCC1`, for which the IC50 in assay [2] is 3.8 µM; on CDK2/Cyclin A2 it was above 100 µM; against CDK6/cyclin D1 it was above 100 µM; at Cytochrome P450 1A2, above 5 µM; in assay [4], above 50 µM; on Cytochrome P450 1B1, above 5 µM. Also, the IC50 on Cytochrome P450 1A1 was above 5 µM; against CDK9/cyclin T1, above 50 µM. For the same compound, the EC50 was 9.8 µM with Calu-1, above 50 µM in the assay with MDA-MB-468, 8.2 µM with T47D and 7.5 µM in the assay with A549. Also, on Tubulin (Sus scrofa) [3], the inhibition result was “Active”. Also, the inhibition in assay [6] was determined as 8%; in assay [5], 76%.
